According to ChEMBL document CHEMBL5724801, “EUbOPEN Chemogenomics Library - Multiplex” (2024):
Where “and” joins values, the source holds several entries; their conditions need not be identical. Equal values may be shown once. Non-standard residues stand in square brackets, D forms with d. Residues, ends and D or L forms follow the SMILES beside them.

Tests used:
HEK-293T = assay: Multiplex assay against HEK293T; format: toxicity, cell-based; conditions: human
Method in brief: (§1)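 Cells stained live at seeding with Hoechst33342, BioTracker Green Microtubule Cytoskeleton Dye, MitoTracker Red and Annexin V Alexa Fluor 680 were imaged on a CQ1 microscope at 37°C and 5% CO2 after compound addition. Their classification by CellPathfinder machine-learning gating ran from Hoechst high-intensity objects versus normal cells, to healthy, pyknosed or fragmented nuclei among normal cells, to mitotic or apoptotic among pyknosed cells. Tubulin, mitochondrial-mass and membrane-permeability phenotypes are per cents of healthy-nucleus cells.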

U2OS = assay: Multiplex assay against U2OS; format: toxicity, cell-based; conditions: human; method in brief: as §1
[1] = 24 h, 1 µM, compound concentration 1 uM
[2] = 24 h, 10 µM, compound concentration 10 uM
[3] = 48 h, 1 µM, compound concentration 1 uM
[4] = 48 h, 10 µM, compound concentration 10 uM
[5] = 12 h, 1 µM, compound concentration 1 uM
[6] = 12 h, 10 µM, compound concentration 10 uM

CC(C)C[C@@H]1NC(=O)[C@@H](C(C)C)NC(=O)[C@@H]2CCCN2C(=O)[C@@H](CC(=O)O)NC(=O)[C@@H](Cc2c[nH]c3ccccc23)NC1=O [BQ-123] (cyclo(L[dW][dD]P[dV]))
Total Cell Count (HEK-293T; [1]): 497 and 538
Population Apoptotic (%) (HEK-293T; [2]): 25% and 57%
Population Fragmented Nuclei (%) (HEK-293T; [2]): 11% and 8%
Population Healthy Nuclei (%) (HEK-293T; [2]): 77% and 78%
Population Hoechst High Intensity Objects (%) (HEK-293T; [2]): 6% and 7%
Population Membrane Permeable-Phenotype (%) (HEK-293T; [2]): 0%
Population Mitochondria Different-Phenotype (%) (HEK-293T; [2]): 31% and 50%
Population Mitotic Cells (%) (HEK-293T; [2]): 75% and 42%
Population Normal (%) (HEK-293T; [2]): 93% and 92%
Population Pyknosed Nuclei (%) (HEK-293T; [2]): 11% and 12%
Population Tubulin-Different-Phenotype (%) (HEK-293T; [2]): 24% and 18%
Total Cell Count (HEK-293T; [2]): 511 and 302
Population Apoptotic (%) (HEK-293T; [3]): 21% and 24%
Population Fragmented Nuclei (%) (HEK-293T; [3]): 11%
Population Healthy Nuclei (%) (HEK-293T; [3]): 79% and 81%
Population Hoechst High Intensity Objects (%) (HEK-293T; [3]): 3% and 5%
Population Membrane Permeable-Phenotype (%) (HEK-293T; [3]): 0% and 1%
Population Mitochondria Different-Phenotype (%) (HEK-293T; [3]): 22% and 18%
Population Mitotic Cells (%) (HEK-293T; [3]): 78% and 75%
Population Normal (%) (HEK-293T; [3]): 96% and 94%
Population Pyknosed Nuclei (%) (HEK-293T; [3]): 9% and 7%
Population Tubulin-Different-Phenotype (%) (HEK-293T; [3]): 15% and 10%
Total Cell Count (HEK-293T; [3]): 719 and 777
Population Apoptotic (%) (HEK-293T; [4]): 25% and 40%
Population Fragmented Nuclei (%) (HEK-293T; [4]): 16% and 11%
Population Healthy Nuclei (%) (HEK-293T; [4]): 77% and 80%
Population Hoechst High Intensity Objects (%) (HEK-293T; [4]): 3%
Population Membrane Permeable-Phenotype (%) (HEK-293T; [4]): 1% and 0%
Population Mitochondria Different-Phenotype (%) (HEK-293T; [4]): 21% and 29%
Population Mitotic Cells (%) (HEK-293T; [4]): 75% and 59%
Population Normal (%) (HEK-293T; [4]): 96%
Population Pyknosed Nuclei (%) (HEK-293T; [4]): 6% and 8%
Population Tubulin-Different-Phenotype (%) (HEK-293T; [4]): 15% and 16%
Total Cell Count (HEK-293T; [4]): 756 and 477
Population Apoptotic (%) (U2OS; [5]): 77% and 83%
Population Fragmented Nuclei (%) (U2OS; [5]): 20% and 19%
Population Healthy Nuclei (%) (U2OS; [5]): 69% and 75%
Population Hoechst High Intensity Objects (%) (U2OS; [5]): 0% and 2%
Population Membrane Permeable-Phenotype (%) (U2OS; [5]): 1% and 2%
Population Mitochondria Different-Phenotype (%) (U2OS; [5]): 1% and 0%
Population Mitotic Cells (%) (U2OS; [5]): 22% and 16%
Population Normal (%) (U2OS; [5]): 99% and 97%
Population Pyknosed Nuclei (%) (U2OS; [5]): 9% and 5%
Population Tubulin-Different-Phenotype (%) (U2OS; [5]): 0% and 8%
Total Cell Count (U2OS; [5]): 228 and 118
Population Apoptotic (%) (U2OS; [6]): 78% and 75%
Population Fragmented Nuclei (%) (U2OS; [6]): 29% and 25%
Population Healthy Nuclei (%) (U2OS; [6]): 65% and 70%
Population Hoechst High Intensity Objects (%) (U2OS; [6]): 2%
Population Membrane Permeable-Phenotype (%) (U2OS; [6]): 8% and 7%
Population Mitochondria Different-Phenotype (%) (U2OS; [6]): 1% and 4%
Population Mitotic Cells (%) (U2OS; [6]): 21% and 25%
Population Normal (%) (U2OS; [6]): 97%
Population Pyknosed Nuclei (%) (U2OS; [6]): 4%
Population Tubulin-Different-Phenotype (%) (U2OS; [6]): 3% and 2%
Total Cell Count (U2OS; [6]): 294 and 99
Population Apoptotic (%) (U2OS; [1]): 69% and 85%
Population Fragmented Nuclei (%) (U2OS; [1]): 16% and 11%
Population Healthy Nuclei (%) (U2OS; [1]): 75% and 77%
Population Hoechst High Intensity Objects (%) (U2OS; [1]): 0%
Population Membrane Permeable-Phenotype (%) (U2OS; [1]): 2% and 6%
Population Mitochondria Different-Phenotype (%) (U2OS; [1]): 1% and 0%
Population Mitotic Cells (%) (U2OS; [1]): 30% and 14%
Population Normal (%) (U2OS; [1]): 99%
Population Pyknosed Nuclei (%) (U2OS; [1]): 8% and 10%
Population Tubulin-Different-Phenotype (%) (U2OS; [1]): 1% and 3%
Total Cell Count (U2OS; [1]): 279 and 137
Population Apoptotic (%) (U2OS; [2]): 92% and 100%
Population Fragmented Nuclei (%) (U2OS; [2]): 24%
Population Healthy Nuclei (%) (U2OS; [2]): 67% and 74%
Population Hoechst High Intensity Objects (%) (U2OS; [2]): 2% and 0%
Population Membrane Permeable-Phenotype (%) (U2OS; [2]): 8% and 6%
Population Mitochondria Different-Phenotype (%) (U2OS; [2]): 2% and 8%
Population Mitotic Cells (%) (U2OS; [2]): 8% and 0%
Population Normal (%) (U2OS; [2]): 97% and 99%
Population Pyknosed Nuclei (%) (U2OS; [2]): 7% and 1%
Population Tubulin-Different-Phenotype (%) (U2OS; [2]): 4%
Total Cell Count (U2OS; [2]): 338 and 113
Population Apoptotic (%) (U2OS; [3]): 77% and 100%
Population Fragmented Nuclei (%) (U2OS; [3]): 14% and 18%
Population Healthy Nuclei (%) (U2OS; [3]): 79% and 70%
Population Hoechst High Intensity Objects (%) (U2OS; [3]): 1%
Population Membrane Permeable-Phenotype (%) (U2OS; [3]): 3%
Population Mitochondria Different-Phenotype (%) (U2OS; [3]): 1% and 3%
Population Mitotic Cells (%) (U2OS; [3]): 22% and 0%
Population Normal (%) (U2OS; [3]): 98%
Population Pyknosed Nuclei (%) (U2OS; [3]): 5% and 10%
Population Tubulin-Different-Phenotype (%) (U2OS; [3]): 3% and 2%
Total Cell Count (U2OS; [3]): 407 and 226
Population Apoptotic (%) (U2OS; [4]): 94% and 81%
Population Fragmented Nuclei (%) (U2OS; [4]): 19% and 20%
Population Healthy Nuclei (%) (U2OS; [4]): 70% and 66%
Population Hoechst High Intensity Objects (%) (U2OS; [4]): 1%
Population Membrane Permeable-Phenotype (%) (U2OS; [4]): 5%
Population Mitochondria Different-Phenotype (%) (U2OS; [4]): 2% and 6%
Population Normal (%) (U2OS; [4]): 98%
Population Pyknosed Nuclei (%) (U2OS; [4]): 9% and 12%
Population Tubulin-Different-Phenotype (%) (U2OS; [4]): 3% and 2%
